Data set [1] has as its system Staphylococcus aureus. As to the kind of experiment: Antibacterial activity against linezolid-resistant Staphylococcus aureus NRS271 assessed as growth inhibition by broth microdilution method. In kind it is functional. (Dilution methods test growth across graded concentrations, often in twofold steps.)
Data set [2] deals with Enterococcus faecalis. As to the kind of experiment: Antibacterial activity against Enterococcus faecalis SR1004 clinical isolate assessed as growth inhibition by broth microdilution method. It counts as functional.
In data set [3] the test system is Staphylococcus aureus. As to the kind of experiment: Antibacterial activity against Staphylococcus aureus SR20549 clinical isolate assessed as growth inhibition by broth microdilution method. In kind it is functional.
Data set [4] concerns Enterococcus faecium. As to the kind of experiment: Antibacterial activity against Enterococcus faecium SR7940 clinical isolate assessed as growth inhibition by broth microdilution method. In kind it is functional.
The subject of data set [5] is Moraxella catarrhalis. As to the kind of experiment: Antibacterial activity against Moraxella catarrhalis SR26840 clinical isolate assessed as growth inhibition by broth microdilution method. In kind it is functional.
Data set [6] has as its system Staphylococcus aureus. As to the kind of experiment: Antibacterial activity against Staphylococcus aureus Smith assessed as growth inhibition by broth microdilution method. It counts as functional.
The target in the next data set is T1, Cytochrome P450 1A2 (Homo sapiens, UniProt P05177).
T1 sequence (P05177 whole entry): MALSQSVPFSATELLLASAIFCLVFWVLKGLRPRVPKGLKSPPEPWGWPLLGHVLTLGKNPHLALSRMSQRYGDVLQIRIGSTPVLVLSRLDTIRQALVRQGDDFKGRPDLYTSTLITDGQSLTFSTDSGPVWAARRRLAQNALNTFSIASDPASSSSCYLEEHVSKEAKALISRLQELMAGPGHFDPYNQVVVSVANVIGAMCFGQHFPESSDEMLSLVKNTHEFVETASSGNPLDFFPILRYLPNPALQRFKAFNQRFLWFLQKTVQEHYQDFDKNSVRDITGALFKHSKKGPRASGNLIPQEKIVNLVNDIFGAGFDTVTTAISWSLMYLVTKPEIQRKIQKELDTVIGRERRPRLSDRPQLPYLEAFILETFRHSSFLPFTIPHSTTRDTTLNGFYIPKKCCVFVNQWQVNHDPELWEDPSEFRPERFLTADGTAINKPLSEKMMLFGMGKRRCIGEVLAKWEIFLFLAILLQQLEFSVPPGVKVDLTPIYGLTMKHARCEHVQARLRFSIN
As to the kind of experiment: Inhibition of CYP1A2 in human liver microsomes assessed as ethoxyresorufin O-deethylation after 20 mins by fluorescence plate reader analysis. In kind it is ADME, Microsome. A general note: Liver microsomes are a subcellular fraction often used to study metabolism.

Data set [7] concerns Haemophilus influenzae. As to the kind of experiment: Antibacterial activity against Haemophilus influenzae SR27914 clinical isolate assessed as growth inhibition by broth microdilution method. In kind it is functional.
Data set [8] relates to Staphylococcus aureus. As to the kind of experiment: Antibacterial activity against methicillin-resistant Staphylococcus aureus SR3637 assessed as growth inhibition by broth microdilution method. It counts as functional.
The subject of data set [9] is Staphylococcus aureus. As to the kind of experiment: Antibacterial activity against methicillin-resistant Staphylococcus aureus SR3637 infected in JCL/ICR mouse systemic infection model assessed as mortality administered as iv measured over 7 days. It counts as functional. The note with it: 168 h. The method, boiled down:
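Lethal systemic infection model in mice; test agents were given intravenously.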

The next data set addresses Cytochrome P450 3A4 (Homo sapiens, UniProt P08684). As to the kind of experiment: Inhibition of CYP3A4 in human liver microsomes assessed as terfenadine hydroxylation after 20 mins by LC/MS/MS analysis. It counts as ADME, Microsome.
A further data set deals with T2, MAO-B (Rattus norvegicus, UniProt P19643).
T2 sequence (P19643 whole entry): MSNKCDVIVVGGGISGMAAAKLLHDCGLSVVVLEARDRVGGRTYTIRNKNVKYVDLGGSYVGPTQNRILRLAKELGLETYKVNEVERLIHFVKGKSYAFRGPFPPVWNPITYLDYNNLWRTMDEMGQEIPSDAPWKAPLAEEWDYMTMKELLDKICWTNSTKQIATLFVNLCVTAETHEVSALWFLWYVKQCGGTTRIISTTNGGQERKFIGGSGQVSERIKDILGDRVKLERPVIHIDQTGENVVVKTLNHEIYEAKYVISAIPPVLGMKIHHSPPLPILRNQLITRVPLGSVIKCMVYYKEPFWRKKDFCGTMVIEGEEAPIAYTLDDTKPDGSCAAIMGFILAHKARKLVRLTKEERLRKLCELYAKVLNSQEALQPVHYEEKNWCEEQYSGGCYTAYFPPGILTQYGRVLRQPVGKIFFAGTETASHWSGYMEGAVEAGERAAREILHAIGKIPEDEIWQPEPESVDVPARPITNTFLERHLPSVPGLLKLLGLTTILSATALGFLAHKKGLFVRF
As to the kind of experiment: Inhibition of MAO-B in rat forebrain using [14C]PEA as substrate at 30 uM incubated for 20 mins prior to substrate addition measured after 10 mins by liquid scintillation counting analysis. In kind it is tissue-based. The note with it: probe [14C]PEA.

The target of a further data set is Cytochrome P450 2C9 (Homo sapiens, UniProt P11712). As to the kind of experiment: Inhibition of CYP2C9 in human liver microsomes assessed as tolbutamide hydroxylation after 20 mins by LC/MS/MS analysis. In kind it is ADME, Microsome.
The target in a further data set is T3, MAO-A (Rattus norvegicus, UniProt P21396).
T3 sequence (P21396 whole entry): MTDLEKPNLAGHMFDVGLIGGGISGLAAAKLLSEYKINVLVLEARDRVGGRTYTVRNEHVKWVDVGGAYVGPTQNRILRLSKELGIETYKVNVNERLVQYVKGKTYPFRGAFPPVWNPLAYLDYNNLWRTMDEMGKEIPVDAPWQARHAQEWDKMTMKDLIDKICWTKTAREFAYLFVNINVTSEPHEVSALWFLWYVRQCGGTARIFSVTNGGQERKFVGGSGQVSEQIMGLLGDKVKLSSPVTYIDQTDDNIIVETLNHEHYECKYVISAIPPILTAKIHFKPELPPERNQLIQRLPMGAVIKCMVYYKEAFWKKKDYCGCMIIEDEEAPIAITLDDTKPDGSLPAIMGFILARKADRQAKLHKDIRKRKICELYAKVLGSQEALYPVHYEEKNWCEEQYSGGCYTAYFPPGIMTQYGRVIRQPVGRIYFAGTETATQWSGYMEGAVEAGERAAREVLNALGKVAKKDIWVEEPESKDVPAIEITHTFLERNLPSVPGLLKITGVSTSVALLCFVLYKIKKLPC
As to the kind of experiment: Inhibition of MAO-A in rat forebrain using [14C]5-HT as substrate at 30 uM incubated for 20 mins prior to substrate addition measured after 5 mins by liquid scintillation counting analysis. In kind it is tissue-based. The settings on record: probe [14C]5-HT.

The test system of data set [10] is Staphylococcus aureus. As to the kind of experiment: Potency index, ratio of linezolid ED50 to compound ED50 for methicillin-resistant Staphylococcus aureus SR3637 infected in iv dosed JCL/ICR mouse systemic infection model. It counts as functional.
The target in the next data set is Cytochrome P450 2D6 (Homo sapiens, UniProt P10635). As to the kind of experiment: Inhibition of CYP2D6 in human liver microsomes assessed as dextromethorphan O-demethylation after 20 mins by LC/MS/MS analysis. In kind it is ADME, Microsome.
The test system of data set [11] is Streptococcus pneumoniae. As to the kind of experiment: Antibacterial activity against Streptococcus pneumoniae SR26207 clinical isolate assessed as growth inhibition by broth microdilution method. It counts as functional.
Data set [12] concerns Staphylococcus aureus. As to the kind of experiment: Potency index, ratio of linezolid MIC to compound MIC for Staphylococcus aureus SR20549 clinical isolate. In kind it is functional.
For data set [13], the system named is Enterococcus faecalis. As to the kind of experiment: Potency index, ratio of linezolid MIC to compound MIC for Enterococcus faecalis SR1004 clinical isolate. It counts as functional.
Data set [14] has as its system Haemophilus influenzae. As to the kind of experiment: Potency index, ratio of linezolid MIC to compound MIC for Haemophilus influenzae SR27914 clinical isolate. It counts as functional.
For data set [15], the system named is Enterococcus faecium. As to the kind of experiment: Potency index, ratio of linezolid MIC to compound MIC for Enterococcus faecium SR7940 clinical isolate. In kind it is functional.
For data set [16], the system named is Staphylococcus aureus. As to the kind of experiment: Potency index, ratio of linezolid MIC to compound MIC for Staphylococcus aureus Smith. In kind it is functional.
The test system of data set [17] is Streptococcus pneumoniae. As to the kind of experiment: Potency index, ratio of linezolid MIC to compound MIC for Streptococcus pneumoniae SR26207 clinical isolate. It counts as functional.
For data set [18], the system named is Moraxella catarrhalis. As to the kind of experiment: Potency index, ratio of linezolid MIC to compound MIC for Moraxella catarrhalis SR26840 clinical isolate. It counts as functional.

Bounds are passed on as bounds.

Sequence of Cytochrome P450 2D6 (P10635 whole entry): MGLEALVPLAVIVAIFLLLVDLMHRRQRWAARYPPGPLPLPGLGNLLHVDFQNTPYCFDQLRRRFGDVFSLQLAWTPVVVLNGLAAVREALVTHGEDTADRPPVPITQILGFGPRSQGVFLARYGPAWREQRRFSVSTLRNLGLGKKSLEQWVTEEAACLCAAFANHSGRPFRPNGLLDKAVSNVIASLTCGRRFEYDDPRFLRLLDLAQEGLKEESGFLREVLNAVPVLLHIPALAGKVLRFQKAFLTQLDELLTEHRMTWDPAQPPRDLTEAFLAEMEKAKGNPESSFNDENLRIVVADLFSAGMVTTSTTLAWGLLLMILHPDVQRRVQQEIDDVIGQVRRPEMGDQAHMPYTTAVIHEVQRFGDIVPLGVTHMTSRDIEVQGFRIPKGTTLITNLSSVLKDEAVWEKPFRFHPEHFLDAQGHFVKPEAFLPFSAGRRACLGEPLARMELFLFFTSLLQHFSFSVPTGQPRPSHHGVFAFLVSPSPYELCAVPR
Sequence of Cytochrome P450 3A4 (P08684 whole entry): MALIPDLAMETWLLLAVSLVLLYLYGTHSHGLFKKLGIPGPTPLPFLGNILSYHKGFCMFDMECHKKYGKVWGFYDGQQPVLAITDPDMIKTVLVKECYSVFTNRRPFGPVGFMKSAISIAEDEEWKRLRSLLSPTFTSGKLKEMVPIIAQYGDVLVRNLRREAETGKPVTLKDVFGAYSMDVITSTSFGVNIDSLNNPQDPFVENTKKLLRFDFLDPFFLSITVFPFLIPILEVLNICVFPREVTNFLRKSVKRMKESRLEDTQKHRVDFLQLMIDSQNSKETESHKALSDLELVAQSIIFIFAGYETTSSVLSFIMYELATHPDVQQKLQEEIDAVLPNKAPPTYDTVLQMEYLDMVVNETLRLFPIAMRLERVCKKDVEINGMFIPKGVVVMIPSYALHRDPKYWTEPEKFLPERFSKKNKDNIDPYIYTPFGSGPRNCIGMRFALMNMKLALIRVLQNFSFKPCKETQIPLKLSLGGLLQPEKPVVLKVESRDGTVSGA
Sequence of Cytochrome P450 2C9 (P11712 whole entry): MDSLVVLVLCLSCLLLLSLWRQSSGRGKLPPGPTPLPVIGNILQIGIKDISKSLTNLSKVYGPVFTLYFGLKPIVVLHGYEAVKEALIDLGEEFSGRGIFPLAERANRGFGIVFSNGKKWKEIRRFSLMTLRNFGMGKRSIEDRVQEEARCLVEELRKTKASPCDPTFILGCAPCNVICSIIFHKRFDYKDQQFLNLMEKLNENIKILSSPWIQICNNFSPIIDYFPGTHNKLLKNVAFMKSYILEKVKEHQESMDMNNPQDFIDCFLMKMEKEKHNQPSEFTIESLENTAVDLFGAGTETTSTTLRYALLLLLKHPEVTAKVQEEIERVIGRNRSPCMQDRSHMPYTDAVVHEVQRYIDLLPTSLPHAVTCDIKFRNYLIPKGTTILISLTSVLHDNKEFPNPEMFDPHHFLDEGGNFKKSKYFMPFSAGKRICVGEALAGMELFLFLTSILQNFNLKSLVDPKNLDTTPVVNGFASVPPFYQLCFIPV

Regarding `COC(=S)NC[C@H]1CN(c2ccc(N3CCNN(C(=O)C(F)F)CC3)c(F)c2)C(=O)O1`, the MIC with Staphylococcus aureus [1] was 4 µg/mL; in the data set on Enterococcus faecalis [2] it was 0.25 µg/mL; in the data set on Staphylococcus aureus [3], 0.125 µg/mL; in the data set on Enterococcus faecium [4], 0.25 µg/mL; in the data set on Moraxella catarrhalis [5] it was 2 µg/mL; in the data set with Staphylococcus aureus [6] it was 0.5 µg/mL. Moreover, the MIC in the data set with Haemophilus influenzae [7] came out at 4 µg/mL; with Staphylococcus aureus [8] it was 0.25 µg/mL; in the data set with Streptococcus pneumoniae [11], 0.063 µg/mL. Moreover, the half-inhibitory concentration (IC50) at Cytochrome P450 1A2, on Cytochrome P450 3A4, on Cytochrome P450 2C9 and on Cytochrome P450 2D6 was greater than 20 µM throughout. In addition, the ED50 (in general, the dose that gives a 50% effect, or the effect in half of the subjects) in the data set with Staphylococcus aureus [9] stood at 0.77 mg/kg. For the same molecule, on MAO-B, the inhibition (commonly the change of the read-out against control, counted positive when it falls) at 10 min, 30 µM was 0.1%. At MAO-A, this molecule registered an inhibition at 5 min, 30 µM of 9.2%. Besides, the “Ratio ED50” value in the data set on Staphylococcus aureus [10] was 3.

On to `CC(=O)NC[C@H]1CN(c2ccc(N3CCOCC3)c(F)c2)C(=O)O1` [LINEZOLID], for which the MIC in the data set with Staphylococcus aureus [1] turned out to be 32 µg/mL; in the data set with Enterococcus faecium [4] it was 2 µg/mL; in the data set on Moraxella catarrhalis [5], 8 µg/mL; in the data set on Haemophilus influenzae [7] it was 16 µg/mL. Further, the “inhibition (INH)” value on Cytochrome P450 1A2 (human, microsomes, 20 min) is recorded as “Active”; on Cytochrome P450 3A4 (human, microsomes, 20 min), “Active”; on Cytochrome P450 2C9 (human, microsomes, 20 min) it was “Active”; at Cytochrome P450 2D6 (human, microsomes, 20 min) it was “Active”.

On to `COC(=S)NC[C@H]1CN(c2cc(F)c(N3CCNN(C(N)=O)CC3)c(F)c2)C(=O)O1`, for which the MIC in the data set on Staphylococcus aureus [1] amounted to 2 µg/mL; in the data set on Enterococcus faecalis [2] it was 0.5 µg/mL; in the data set with Staphylococcus aureus [3] it was 0.25 µg/mL; with Enterococcus faecium [4], 0.125 µg/mL; in the data set on Moraxella catarrhalis [5], 0.5 µg/mL; in the data set with Staphylococcus aureus [6] it was 0.25 µg/mL. Besides, the values for the MIC with Haemophilus influenzae [7], in the data set with Staphylococcus aureus [8] and in the data set on Streptococcus pneumoniae [11] were 16 µg/mL, 0.25 µg/mL and no more than 0.063 µg/mL, respectively. Moreover, the Ratio in the data set on Staphylococcus aureus [12], in the data set on Enterococcus faecalis [13], with Haemophilus influenzae [14], in the data set with Enterococcus faecium [15], in the data set on Staphylococcus aureus [16] and in the data set on Streptococcus pneumoniae [17] was 4 throughout. For the same molecule, the Ratio in the data set on Moraxella catarrhalis [18] worked out at 4. The median effective dose (ED50) in the data set on Staphylococcus aureus [9] is 1.23 mg/kg.

Turning to `CNC(=O)N1CCN(c2ccc(N3C[C@H](CNC(=S)OC)OC3=O)cc2F)CCN1`, the MIC with Staphylococcus aureus [1] was found to be 8 µg/mL; with Enterococcus faecalis [2], 0.5 µg/mL; in the data set with Staphylococcus aureus [3], 0.25 µg/mL; in the data set on Enterococcus faecium [4], 0.25 µg/mL; in the data set on Moraxella catarrhalis [5] it was 2 µg/mL; with Staphylococcus aureus [6], 0.5 µg/mL. Moreover, the values for the MIC with Haemophilus influenzae [7], in the data set on Staphylococcus aureus [8] and with Streptococcus pneumoniae [11] were 16 µg/mL, 0.5 µg/mL and 0.25 µg/mL, respectively. Moreover, the IC50 at Cytochrome P450 1A2, at Cytochrome P450 3A4, on Cytochrome P450 2C9 and on Cytochrome P450 2D6 was greater than 20 µM throughout. In addition, the 50% effective dose (ED50) in the data set with Staphylococcus aureus [9] was 0.86 mg/kg. The same molecule had an inhibition at 10 min, 30 µM against MAO-B of 3.1%. On MAO-A, this molecule showed an inhibition at 5 min, 30 µM of 3.4%.
